From PubChem BioAssay
T cruzi repl = blocks replication of Trypanosoma cruzi | 300,000 tested, 1.4% active | inhibition, % (concentration not given with the values) | T. cruzi beta-gal in NIH3T3, luminescence, 90 h | AID 1885;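 active = mean inhibition across valid replicates above about 55%, limit read from the data; inconclusive = mean below that limit but half or more replicates reach it; inactive = mean below it, under half of replicates reach it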;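 also: signal also drops with host cell toxicity which is not excluded here; 0% = plate median of DMSO wells and 100% = zero luminescence signal; higher percent means less beta-gal luminescence so fewer parasites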
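Test system: β-gal T. cruzi (Tulahuen C4) inside NIH/3T3 cells / Quantity: 5,000 cells/well / Measured by: luminescence from GalScreen with 0.05% NP40, read after 60 min / Medium: DMEM plus 2% FBS / Measure: parasite load inhibition, % / Reagent: Tulahuen C4 trypomastigotes, 5000/well / Schedule: co-culture of at least 90 h after 3 h attachment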
UPR XBP1 act = adaptive UPR (XBP1) activation; CHO-XBP1 luciferase reporter, IRE1-XBP1 UPR activation, luminescence; percent of tunicamycin response, DMSO as zero; activation, % at 20 µM; 330,000 tested, 0.33% active; AID 463104;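 active = versus positive control, 20 µM dose yields 30% or more activation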;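 also: 100% = tunicamycin at 10 µg/mL and 0% = DMSO only wells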
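Test system: CHO-XBP1 luciferase reporter cells | Buffer or medium: Serum-containing F12 medium, 10% FBS | Schedule: 6 h compound exposure at 37 °C, 5% CO2 | Detection: Steady-Glo luciferase glow luminescence, 10 min after reagent addition | Read-out basis: Activation, % of tunicamycin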
Beta apoptosis = blocks beta cell apoptosis | INS-1E cytokine-induced death, ATP luminescence, 48 h; percent of positive-control rescue, neutral wells zero | protection from apoptosis, % (concentration not given with the values) | 300,000 tested, 0.8% active | AID 435005;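 active = Every replicate reaches about 75%, or at least half do and their mean reaches it too, limit read from the data; inconclusive = At least half of replicates reach the limit but their mean does not; inactive = Under half of replicates reach the limit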;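 also: 0% = cytokine-treated negative control wells and 100% = positive control rescue; higher means more ATP so stronger rescue from cytokine killing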
CHOP UPR activ = activators of apoptotic arm of unfolded protein response (CHOP); CHO-CHOP luciferase reporter, UPR activation, luminescence; percent of tunicamycin response over DMSO baseline; activation, % at 10 µM; 330,000 tested, 0.34% active; AID 449763;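 active = at 10 µM dose, activation of 40% or more, normalized to positive control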;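 also: 100% = tunicamycin at 10 µg/mL and 0% = DMSO alone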
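measured by = luciferase luminescence | assay system = CHO-CHOP cells, stable luciferase reporter of PERK-eIF2a-CHOP signalling | amount = 500 reporter cells seeded per well | timing = 6 h compound exposure at 37 °C after overnight seeding | controls = positive tunicamycin 10 µg/mL, negative DMSO alone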
Mdm2-MdmX inh = disrupts the human Mdm2-MdmX interaction; O15151+Q00987; SaOS-2 split-luciferase Mdm2/MdmX complementation, luminescence; inhibition, % at 8 µM; 330,000 tested, 3% active; AID 485346;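 active = inhibition of at least 50% at 8 µM in the primary screen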
CSC inhib = cancer stem cell inhibition | cancer stem cell-like cells viability, luminescence | inhibition, % at 7.5 µM | 300,000 tested, 1.1% active | AID 2717; in the data active = inhibition above about 75%; inconclusive = no clear call, values can overlap the other calls; tested in HMLE shEcad cells
Mdm2 MdmX conf = confirmation of human Mdm2/MdmX interaction inhibitors. shares compounds with Mdm2-MdmX inh. Mdm2-MdmX binding, luminescent assay. inhibition, % at 8 µM. 10,000 tested, 55% active. AID 489028; in the data active = inhibition above about 40%
Full FLuc ctr = counter-screen for Mdm2/MdmX inhibitors: full-length luciferase. inhibition, % at 8 µM. 6,200 tested, 77% active. SaOS-2 full-length luciferase counterscreen, luminescence. shares compounds with Mdm2-MdmX inh;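 active = mean inhibition at 8 µM reaching about 37%, which flags the compound as non-specific, limit read from the data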;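 also: p53-null SaOS-2 cells with luciferase driven by a doxycycline-inducible promoter; compound on cells about two nights before reading with doxycycline added after day one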
An asterisk follows results filed as active; ? = inconclusive; nt = no result given. The list is not random: actives were taken first. Their share in the collection is about 5%.

SMILES	T cruzi repl	UPR XBP1 act	Beta apoptosis	CHOP UPR activ	Mdm2-MdmX inh	CSC inhib	Mdm2 MdmX conf	Full FLuc ctr
Cc1cc(/C=C2\SC(=S)NC2=O)c(C)n1-c1ccc(O)cc1	-1	-1	6	6	20	17	nt	nt
COc1ccc(/C=N\NC(=O)c2sccc2C)cc1Cn1nc(C)cc1C	21	1	-6	2	59*	9	64*	73*
Cc1ccc(N2C(=O)N3[C@H](c4ccc(F)cc4)[C@@H]4C(=O)N(C5CCCCC5)C(=O)[C@@H]4[C@]3(Cc3ccccc3)C2=O)cc1	18	-1	nt	1	61*	-14	70*	57*
CCCn1c2ccccc2c2cnn(CC(=O)NC3CCCC(C)C3C)c(=O)c21 (stereo not drawn)	1	25	-6	0	89*	-14	-2	nt
O=c1[nH]c(=O)n(Cc2ccco2)c2c1C(C(F)(F)F)(C(F)(F)F)N=C(CCc1ccccc1)N2	2	14	15	8	51*	-8	39	65*
O=C(Nc1nc(-c2ccccn2)cs1)c1ccccc1-n1cnnn1	63*	0	78*	-2	72*	34	75*	30
CCCc1nn2c(=O)cc(COc3ccc(NC(=O)c4ccco4)cc3)nc2s1	7	-6	0	3	74*	-4	0	nt
COc1ccccc1NC(=O)c1oc2ccccc2c1NC(=O)c1cc(OC)c(OC)c(OC)c1	-19	23	9	0	70*	61	62*	54*
COc1cc(C(CC(=O)N2CCCC2)c2c(OC)cc(OC)c3c(-c4ccccc4)cc(=O)oc23)cc(OC)c1OC (stereo not drawn)	38	8	10	0	25	-14	nt	nt
O=C(CC12CC3CC(CC(C3)C1)C2)NC(=S)NCc1ccco1	56*	3	12	0	64*	45	28	nt
CCOc1cc(/C=C/C(=O)c2ccc3c(c2)OCCO3)ccc1OCC(=O)N(C)C	-21	-1	-41	1	55*	nt	39	51*
CCCCn1c(N)c(N(CC)C(=O)C2=NN(c3ccccc3)C(=O)CC2)c(=O)[nH]c1=O	nt	-2	-9	-1	22	-2	nt	nt
CCOc1ccc(Nc2c3ccccc3nc3ccccc23)cc1	50	4	79*	0	71*	56	45*	59*
COc1ccc(N(C)C(=O)c2cc3c(s2)-c2ccc(Cl)cc2S(=O)(=O)C3)c(OC)c1	7	10	18	3	56*	1	19	nt
CCN1CCN(Cc2ccc(NC(=O)c3ccc(C)c(NC(=O)c4cccc5[nH]ccc45)c3)cc2C(F)(F)F)CC1	14	-4	-3	-1	55*	5	25	nt
COC(=O)c1ccc(=O)n(CC(=O)c2ccc(Cl)cc2)c1	-3	5	2	0	3	-10	nt	nt
COc1ccc2nc(NC(=O)C3CCN(S(=O)(=O)c4cccc5nsnc45)CC3)sc2c1	nt	-2	nt	3	65*	38	66*	39*
Cc1ccc(C)c2[nH]c(=O)c(CN(CCCN(C)C)C(=O)NCc3ccccc3)cc12	52	0	2	-2	21	-3	nt	nt
Cc1cc(C(=O)NCCN2CCN(c3cccc(Cl)c3)CC2)n(-c2ccccc2)n1	nt	1	nt	2	53*	58	59*	62*
CCCn1c(=O)c(C(=O)NCCc2ccccc2)c(O)c2ccccc21	-6	-2	2	2	-14	38	nt	nt
CC(C)CCNC(=O)c1cccc(S(=O)(=O)N2CCc3ccccc32)c1	1	3	-1	0	-8	11	nt	nt
CCOC(=O)/C(=N\Nc1ccccc1Cl)N1CCN(C)CC1	24	-1	-4	2	1	nt	nt	nt
CC1CCCC(C)N1CCCNC(=O)c1cc2c(s1)-c1ccccc1OC2 (stereo not drawn)	13	-4	-6	3	61*	22	26	nt
CCN(CC)S(=O)(=O)c1ccc(/C(O)=C(\C#N)c2nc3ccccc3n2C)cc1	24	8	14	1	19	35	nt	nt
CC(C)CC(=O)Nc1ccc(C(=O)COC(=O)Cc2n[nH]c(=O)c3ccccc23)cc1	nt	0	0	0	8	-24	nt	nt
SMILES	T cruzi repl	UPR XBP1 act	Beta apoptosis	CHOP UPR activ	Mdm2-MdmX inh	CSC inhib	Mdm2 MdmX conf	Full FLuc ctr
Cc1nc2ccccn2c1-c1csc(Nc2ccc(C(=O)O)cc2)n1	-3	2	20	-3	53*	56	54*	63*
CNS(=O)(=O)c1cccc(C(=O)OCCCOC(=O)c2cccc(S(=O)(=O)NC)c2)c1	5	-4	0	-2	6	6	nt	nt
CCCn1ncc(CN2CCC(C(=O)Nc3cccc(-c4cccc(F)c4)c3)CC2)c1C	57*	-5	nt	4	87*	0	46*	71*
COC(=O)CCC(=O)NC(=S)Nc1sc(C)c(C)c1C(N)=O	-27	14	nt	2	61*	1	58*	91*
Cc1c(NC(=O)c2nn(CC(C)C)c(=O)c3ccccc23)c(=O)n(-c2ccccc2)n1C	nt	-4	nt	-2	17	nt	nt	nt
O=C(CSc1ccccc1)N/N=C/c1ccccc1O	4	2	-3	1	42	1	nt	nt
O=C(CCS(=O)(=O)c1ccccc1)Nc1nc2cc3c(cc2s1)OCO3	2	3	-4	2	25	32	nt	nt
O=C(Nc1ccc(C(=O)O)cc1)Nc1ccc([N+](=O)[O-])cc1	6	-5	nt	2	18	-5	nt	nt
CCOC(=O)CC(Nc1nc(N2CCOCC2)nc(N2CCOCC2)n1)c1ccccc1Cl (stereo not drawn)	32	-3	-1	-2	19	-9	nt	nt
CN(CCN1CCOCC1)Cc1nc(-c2ccccc2)no1	8	-2	7	-1	10	5	nt	nt
O=C(CCl)Nc1cn(-c2ccccc2)nc1-c1ccccc1	12	-5	-8	6	75*	21	33	34
CCN1CCN(CCNC(=O)C2CCN(Cc3nc(-c4ccc(Cl)cc4)oc3C)CC2)CC1	-4	7	4	2	99*	8	53*	37*
CN(C)S(=O)(=O)c1cccc(NC(=S)N/N=C/c2cc(Br)ccc2O)c1	57*	3	94*	-1	70*	77*	78*	37*
